According to ChEMBL document CHEMBL2331546, “The structure of anthracycline derivatives determines their subcellular localization and cytotoxic activity” (ACS Med Chem Lett, 2013):
Activity calls are given as the source filed them. No cut-off for these calls is given here.

How the values were obtained:
MCF7 = experiment: Cytotoxicity against human MCF7 cells after 24 hrs by XTT assay; type: functional, cell-based; conditions: MCF7, 24 h
Summary of the method: (§1)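 Cells seeded at ~5 × 10^3 per well, exposed to drug at concentrations up to 60 μM for 24 h; viability read by XTT assay and IC50 values derived.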

[1] = Cytotoxicity against mouse DA-3 cells after 24 hrs by XTT assay; type: functional, cell-based; conditions: DA-3, 24 h; summary of the method: as §1
[2] = Cellular uptake in mouse DA-3 cell lysosome at 10 uM after 30 mins by LysoTracker red staining-based confocal microscopic analysis relative to control; type: ADME; conditions: da-3, 0.5 h
[3] = Displacement of SYBR from phage lambda DNA by FID assay; parameters: species or system Enterobacteria phage lambda
Summary of the method: (§2)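 Run at 37 °C; each well held 500 ng phage lambda DNA (48 Kb) with either SYBR safe (final dilution 1:10000) or YOYO-1 (one dye molecule per 40 base pairs) and test compound at up to 40 μM; dye fluorescence displacement gave IC50.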

[4] = Cytotoxicity against human ES2 cells after 24 hrs by XTT assay; type: functional, cell-based; conditions: ES-2, 24 h; summary of the method: as §1
[5] = (§3) Cytotoxicity against mouse DA-3 cells assessed as reduction in cell viability at 20 uM after 180 mins by XTT assay relative to control; type: functional
Summary of the method: (§4)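 DA3 cells incubated with 20 μM anthracycline; XTT viability measured after 60, 120 and 180 min of incubation; percentage cell death expressed relative to untreated control cells (set as 100% viability).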

SK-OV-3 = experiment: Cytotoxicity against human SKOV3 cells after 24 hrs by XTT assay; type: functional, cell-based; conditions: SK-OV-3, 24 h; summary of the method: as §1
[6] = Displacement of YOYO1 from phage lambda DNA by FID assay; parameters: species or system Enterobacteria phage lambda; summary of the method: as §2
[7] = Cellular uptake in mouse DA-3 cell mitochondria at 10 uM after 30 mins by mitotracker red staining-based confocal microscopic analysis; type: ADME; conditions: da-3, 0.5 h
[8] = Cellular uptake in mouse DA-3 cell cytoplasm at 10 uM after 30 mins by confocal microscopic analysis; type: ADME, cell-based; conditions: da-3, 0.5 h
DA-3 [9] = experiment: Cytotoxicity against mouse DA-3 cells assessed as reduction in cell viability at 20 uM after 60 mins by XTT assay; type: functional, cell-based; summary of the method: as §4
[10] = Cellular uptake in mouse DA-3 cell nucleus at 10 uM after 30 mins by DRAQ5 deep red staining-based confocal microscopic analysis relative to control; type: ADME; conditions: da-3, 0.5 h
[11] = Cellular uptake in mouse DA-3 cell lysosome at 10 uM after 30 mins by LysoTracker green staining-based confocal microscopic analysis relative to control; type: ADME; conditions: da-3, 0.5 h
[12] = Cellular uptake in mouse DA-3 cell lysosome at 10 uM after 10 hrs by LysoTracker green staining-based confocal microscopic analysis; type: ADME; conditions: da-3, 10 h
[13] = Cellular uptake in mouse DA-3 cell nucleus at 10 uM after 10 hrs by DRAQ5 deep red staining-based confocal microscopic analysis; type: ADME; conditions: da-3, 10 h
[14] = system: Enterobacteria phage lambda; experiment: Ratio of idarubicin IC50 to compound IC50 for displacement of YOYO1 from phage lambda DNA
[15] = Cytotoxicity against mouse DA-3 cells assessed as reduction in cell viability at 20 uM after 6 hrs by XTT assay relative to control; type: functional
DA-3 [16] = experiment: as §3; type: functional; summary of the method: as §4
[17] = Cellular uptake in mouse DA-3 cell mitochondria at 10 uM after 10 hrs by mitotracker red staining-based confocal microscopic analysis; type: ADME; conditions: da-3, 10 h
[18] = system: Enterobacteria phage lambda; experiment: Ratio of idarubicin IC50 to compound IC50 for displacement of SYBR from phage lambda DNA
[19] = system: Enterobacteria phage lambda; experiment: Ratio of doxorubicin IC50 to compound IC50 for displacement of SYBR from phage lambda DNA
DA-3 [20] = experiment: Cytotoxicity against mouse DA-3 cells assessed as reduction in cell viability at 20 uM by XTT assay; type: functional, cell-based; summary of the method: as §4

| Compound | IC50 (MCF7) [µM] | IC50 [1] [µM] | Drug uptake [2] [%] | IC50 [3] [µM] | IC50 [4] [µM] | Activity [5] [%] | IC50 (SK-OV-3) [µM] | IC50 [6] [µM] | Drug uptake [7] | Drug uptake [8] | Activity (DA-3 [9]) | Drug uptake [10] | Drug uptake [11] [%] | Ratio IC50 [14] | other results |
| --- | --- | --- | --- | --- | --- | --- | --- | --- | --- | --- | --- | --- | --- | --- | --- |
| C[C@@H]1O[C@@H](OCc2cc(O)c3c(c2)C(=O)c2cccc(O)c2C3=O)C[C@H](N)[C@H]1O | 23.6 | 7.9 | 67.12 | > 40 | 6.8 | 100 | 11.1 | > 40 | Not Active | Active | Active | Not Active |  |  |  |
| Cc1c(O)c2c(c(O)c1CO[C@H]1C[C@H](N)[C@@H](O)[C@H](C)O1)C(=O)c1ccccc1C2=O | 17.2 | 17.5 | 84.48 | > 40 | 17.7 |  | 16.3 | > 40 | Not Active | Active |  | Not Active |  |  |  |
| COc1cccc2c1C(=O)c1c(O)c3c(c(O)c1C2=O)C[C@@](O)(C(C)=O)C[C@@H]3O[C@H]1C[C@H](N)[C@H](O)[C@H](C)O1 [DAUNORUBICIN] | 33.9 | 1.9 |  | 0.14 | 25.5 | 80 | 20.6 | 0.84 |  |  | Active | Not Active | 83.19 |  |  |
| COc1cccc2c1C(=O)c1c(O)c3c(c(O)c1C2=O)C[C@@](O)(C(=O)CO)C[C@@H]3O[C@H]1C[C@H](N)[C@H](O)[C@H](C)O1 [DOXORUBICIN] | > 60 | 4 |  | 0.73 | > 60 |  | 55.7 | 0.6 | Not Active |  |  | 41.43% | 27.55 | 3 | Drug uptake [12]: Active; Drug uptake [13]: Active; Activity [15]: 12%; Activity (DA-3 [16]): inactive; Drug uptake [17]: Active |
| CC(=O)[C@]1(O)Cc2c(O)c3c(c(O)c2[C@@H](O[C@H]2C[C@H](N)[C@H](O)[C@H](C)O2)C1)C(=O)c1ccccc1C3=O [IDARUBICIN] | 7.3 | 2.3 |  | 0.89 | 3.2 |  | 4.5 | 1.97 | Not Active |  |  |  | 83.2 | 3 | Ratio IC50 [18]: 5; Ratio IC50 [19]: 5; Activity (DA-3 [20]): Active |
